Reference: ChEMBL document CHEMBL5335788, “Synthesis and evaluation of aromatic BDSF bioisosteres on biofilm formation and colistin sensitivity in pathogenic bacteria” (Eur J Med Chem, 2023)
Active and inactive are the calls of the source. The calls are words filed in the database; no cut-off is given here.

Assays:
[1] = test system: Stenotrophomonas maltophilia; assay: Potentiation of colistin-induced antibacterial activity against Stenotrophomonas maltophilia K279a assessed as colistin MIC at 50 uM incubated for 20 hrs by susceptibility testing (reference value: 2 to 8 ug/ml); format: functional
Method in brief: (§1)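 Colistin MIC by broth microdilution in cation-adjusted Mueller-Hinton broth, log-phase cells at final 5×10^5 cfu/mL. Two-fold colistin dilutions in duplicate with sulfonamide at final 0.05 mM (from 10 mM DMSO stock); 20 h at 37 °C. OD550 read. MIC taken as the lowest colistin level reducing growth ≥80% versus growth control. At least two replicates.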

Burkholderia multivorans [2] = assay: Potentiation of colistin-induced antibacterial activity against Burkholderia multivorans B10 assessed as colistin MIC at 50 uM incubated for 20 hrs by susceptibility testing (Rvb > 128 ug/ml); format: functional; method in brief: as §1
Escherichia coli [3] = assay: Antimicrobial activity against Escherichia coli ATCC 9637 assessed as microbial growth inhibition at 50 uM incubated for 20 hrs by broth microdilution method; format: functional, organism-based
Method in brief: (§2)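 Overnight cultures in cation-adjusted Mueller-Hinton broth, subcultured 1:100; log-phase cells at final 1×10^5 cfu/mL exposed to sulfonamide at final 0.05 mM (from 10 mM DMSO stock) for 20 h at 37 °C. OD550 read after shaking. Growth expressed as percent of 0.5% DMSO control wells. Screened at least twice.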

Acinetobacter baumannii [4] = assay: Potentiation of colistin-induced antibacterial activity against Acinetobacter baumannii ATCC 15308 assessed as colistin MIC at 50 uM incubated for 20 hrs by susceptibility testing (reference value: 0.25 to 0.5 ug/ml); format: functional; method in brief: as §1
Burkholderia cepacia = assay: Potentiation of colistin-induced antibacterial activity against Burkholderia cepacia R6193 assessed as colistin MIC at 50 uM incubated for 20 hrs by susceptibility testing (Rvb > 256 ug/ml); format: functional; method in brief: as §1
Acinetobacter baumannii [5] = assay: Antimicrobial activity against Acinetobacter baumannii ATCC 15308 assessed as microbial growth inhibition at 50 uM incubated for 20 hrs by broth microdilution method; format: functional, organism-based; method in brief: as §2
Pseudomonas aeruginosa [6] = assay: Potentiation of colistin-induced antibacterial activity against Pseudomonas aeruginosa assessed as colistin MIC at 50 uM incubated for 20 hrs by susceptibility testing (reference value: 1 to 2 ug/ml); format: functional; method in brief: as §1
Burkholderia cenocepacia = assay: Potentiation of colistin-induced antibacterial activity against Burkholderia cenocepacia 289 assessed as colistin MIC at 50 uM incubated for 20 hrs by susceptibility testing (Rvb > 256 ug/ml); format: functional; method in brief: as §1
[7] = test system: Stenotrophomonas maltophilia; assay: Inhibition of biofilm formation in Stenotrophomonas maltophilia K279a clinical isolate of rpf-1 subpopulation at 0.05 mM incubated for 24 hrs by crystal violet method; format: functional, organism-based
Method in brief: (§3)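 Crystal violet assay in LB: log-phase bacteria at final 1×10^5 cfu/mL with sulfonamide at final 0.05 mM, 24 h at 37 °C. Biomass read at OD620, then wells washed, biofilm heat-fixed 65 °C 15 min, stained 0.1% crystal violet 15 min, dye eluted in 30% acetic acid, OD550 read. Neat DMSO control taken as 100%. Duplicates, at least two independent experiments; one-way ANOVA.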

Pseudomonas aeruginosa [8] = assay: Antimicrobial activity against Pseudomonas aeruginosa PAO1 assessed as microbial growth inhibition at 50 uM incubated for 20 hrs by broth microdilution method; format: functional, organism-based; method in brief: as §2
Escherichia coli [9] = assay: Potentiation of colistin-induced antibacterial activity against Escherichia coli ATCC 9637 assessed as colistin MIC at 50 uM incubated for 20 hrs by susceptibility testing (reference value: 0.125 to 0.25 ug/ml); format: functional; method in brief: as §1
Acinetobacter baumannii [10] = assay: Inhibition of biofilm formation in Acinetobacter baumannii ATCC 15308 at 0.05 mM incubated for 24 hrs by crystal violet method relative to control; format: functional; settings: ATCC 15308, 24 h; method in brief: as §3
Pseudomonas aeruginosa [11] = assay: Inhibition of biofilm formation in Pseudomonas aeruginosa PAO1 at 0.05 mM incubated for 24 hrs by crystal violet method; format: functional, organism-based; method in brief: as §3
Burkholderia multivorans [12] = assay: Inhibition of biofilm formation in Burkholderia multivorans B10 at 0.05 mM incubated for 24 hrs by crystal violet method relative to control; format: functional; settings: B10, 24 h; method in brief: as §3

| MIC [1] [µg/mL] | MIC (Burkholderia multivorans [2]) [µg/mL] | MIC (Acinetobacter baumannii [4]) [µg/mL] | MIC (Burkholderia cepacia) [µg/mL] | MIC (Pseudomonas aeruginosa [6]) [µg/mL] | MIC (Burkholderia cenocepacia) [µg/mL] | MIC (Escherichia coli [9]) [µg/mL] | SMILES | growth inhibition (GI) (Escherichia coli [3]) | growth inhibition (GI) (Acinetobacter baumannii [5]) | inhibition [7] | growth inhibition (GI) (Pseudomonas aeruginosa [8]) | inhibition at 50 µM (Acinetobacter baumannii [10]) [%] | inhibition (Pseudomonas aeruginosa [11]) | inhibition at 50 µM (Burkholderia multivorans [12]) [%] |
| --- | --- | --- | --- | --- | --- | --- | --- | --- | --- | --- | --- | --- | --- | --- |
| 1 | > 128 | 0.25 | > 256 | 1 | > 256 | 0.25 | CCCCCCCCCc1ccccc1C(=O)NS(=O)(=O)c1ccc(OC)cc1 | inactive | inactive | inactive | inactive | 41 | inactive | – |
| 0.5 | > 128 | 0.25 | > 256 | 1 | > 256 | 0.25 | CCCCCCCCCc1ccccc1C(=O)NS(=O)(=O)c1ccccc1 | inactive | inactive | inactive | inactive | – | inactive | – |
| 1 | > 128 | 0.125 | > 256 | 1 | > 256 | 0.125 | CCCCCCCCCc1ccccc1C(=O)NS(=O)(=O)C1CC1 | inactive | inactive | inactive | inactive | – | inactive | – |
| 0.5 | > 128 | 0.125 | > 256 | 1 | > 256 | 0.063 | CCCCCCCCC/C=C\C(=O)O | inactive | inactive | inactive | inactive | 38 | inactive | – |
| 0.5 | > 128 | 0.25 | > 256 | 1 | > 256 | 0.25 | CCCCCCCCCc1ccccc1C(=O)NS(=O)(=O)CCC(F)(F)F | inactive | inactive | inactive | inactive | – | inactive | – |
| 1 | > 128 | 0.5 | > 256 | 2 | > 256 | 0.5 | CCCCCCCCCc1ccccc1C(=O)NS(=O)(=O)c1ccc([N+](=O)[O-])cc1 | inactive | inactive | inactive | inactive | 50 | inactive | – |
| 4 | > 128 | 0.5 | > 256 | 1 | > 256 | 0.5 | CCCCCCCCCc1ccccc1C(=O)NS(=O)(=O)c1ccc(C(C)(C)C)cc1 | inactive | inactive | inactive | inactive | – | inactive | > 35 |
| 0.5 | > 128 | 0.25 | > 256 | 1 | > 256 | 0.25 | CCCCCCCCCc1ccccc1C(=O)NS(=O)(=O)c1cccc(F)c1 | inactive | inactive | inactive | inactive | 27 | inactive | – |
| 1 | > 128 | 0.25 | > 256 | 1 | > 256 | 0.25 | CCCCCCCCCc1ccccc1C(=O)NS(=O)(=O)c1ccccc1F | inactive | inactive | inactive | inactive | 27 | inactive | – |
